Source: ChEMBL document CHEMBL4513216, “Probing the Open Global Health Chemical Diversity Library for Multistage-Active Starting Points for Next-Generation Antimalarials” (ACS Infect Dis, 2020)

Assay: Toxicity liver stage against HepG2, at 10uM
Assay type: cell-based
Parameters: test concentration 10 uM, cell line HepG2-A16-CD81EGFP
Conditions: human, HepG2-A16-CD81EGFP cells; read-out: INHIBITION
Method in brief: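 Uninfected HepG2-A16-CD81EGFP cells, 3 × 10^3 per well, 1536-well, plated on prespotted compound at 10 μM final, parasite-free screening media added to match infected plates; puromycin 10 μM positive, DMSO 0.5% negative; run in parallel with 48 h PbLuc assay at 37 °C, 5% CO2; viability by CellTiter-Glo luminescence, normalized to controls.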

Row | Structure (SMILES) | cytotoxicity at 10 µM [%]
1 | O=C(CCc1ccsc1)N1CCC(Nc2cccnn2)CC1 | -4.71
2 | Cc1cc(CC(=O)NC2CCCN(c3ccccc3F)C2=O)n[nH]1 (configuration not stated) | 1.46
3 | CCc1nnc2n1CCN(Cc1ccc(C(=O)N3CCCC3)cc1)C2 | -3.29
4 | CC1(C)CN(S(=O)(=O)N2CCCC2)CC1c1ccccc1 (configuration not stated) | -0.71
5 | COCc1ccccc1NC(=O)c1ccoc1 | -2.17
6 | CCC(CNC1CCN(C(=O)N(C)C)CC1)Oc1ccccc1C (configuration not stated) | 3.98
7 | COCC(=O)NCCc1ccc(I)s1 | 11.3
8 | COc1ccc2ncn(Cc3ncc[nH]3)c(=O)c2c1 | -11
9 | Cc1nc2c(c(=O)n1C)CCN(C(=O)Cn1cccc1)CC2 | -2.18
10 | O=C(C1CC1)N1CCN(Cc2coc(-c3ccc(Cl)cc3)n2)CC1 | 17.3
11 | CS(=O)(=O)N1CCCN(CCCSCc2ccccc2)CC1 | -2.35
12 | CO[C@@H]1CC[C@H]2[C@H]1OCCN2Cc1ccc(F)cc1 | 1.82
13 | CCc1nc(NC(=O)N(C)Cc2ccoc2)nn1C | 0.79
14 | CCCC(=O)NC1CCN(c2ccccc2S(=O)(=O)CC)CC1 | -2.78
15 | CC(NC1CCN(CCS(C)(=O)=O)CC1)c1cnn(C(C)C)c1 (configuration not stated) | -0.132
16 | Cc1nc(N2CCOCC2)nc2c1COCC21CCN(CC2CC2)C1 (configuration not stated) | -116
17 | CC(=O)NCCNC(=O)CN1CCN(Cc2nccn2C)C(C)C1 (configuration not stated) | -6.73
18 | CN(C)C(=O)C1CN(Cc2c[nH]cn2)CCN(C2CCOCC2)C1 (configuration not stated) | -5.97
19 | Cn1cc(N2CC3(CCN(CC4CCC4)CC3)OCC2=O)cn1 | -0.269
20 | CN(Cc1ccccc1F)C(=O)Cn1cc(NC(=O)C(C)(C)C)cn1 | 5.23
21 | CCOC(=O)CNC(=O)c1cccnc1Sc1cc(OC)ccc1OC | 1.73

Row | Structure (SMILES) | cytotoxicity at 10 µM [%]
22 | CS(=O)(=O)c1nccn1Cc1ccc(F)cc1Cl | -4.99
23 | O=C(c1ccco1)N1CCO[C@@H]2CNC[C@@H]21 | -108
24 | O=C(NCCc1ccc(Cl)s1)N1CCS(=O)(=O)CC1 | 1.92
25 | FC(F)(F)CN1CCC(CNc2nc3ccccc3o2)C1 (configuration not stated) | 2.7
26 | C[C@@H]1CN(c2cc(N3CCC(O)CC3)ncn2)C[C@@]1(O)C1CC1 | -1.79
27 | CCCNC(=O)c1ncn2c1CN(CC(C)C)S(=O)(=O)c1ccccc1-2 | -72
28 | Cc1cccc(C(=O)N2CCc3ncnc(C4CCOC4)c3CC2)n1 (configuration not stated) | -69.8
29 | Cc1ccoc1C(=O)N1CC[C@H]2O[C@@H](C)C[C@H]2C1 | -4.93
30 | CCc1cc(NC(=O)c2cccc(OCC(F)(F)F)n2)[nH]n1 | -1.42
31 | Cc1nc(CCNC(=O)C2CC(=O)N(C(C)(C)C)C2)sc1C (configuration not stated) | -13.2
32 | CCOc1ccc(C2c3c(N)nc(SC)nc3N=C3COC(=O)C32)cc1 (configuration not stated) | 30
33 | Cc1nc(CN2CCN(c3cc(CCN)ncn3)CC2)cs1 | -145
34 | Cc1nc2c(c(NC(C)C)n1)CCN(C(=O)c1cc[nH]n1)CC2 | 6.71
35 | COc1ccc(C(=O)NC2CCN(c3ncccn3)CC2)cc1F | -17.8
36 | CCOc1ccc(N(C)Cc2nnc(C3CC3)o2)cc1 | 8.17
37 | CCOCC1c2c(ncn2C(C)C)CCN1C(C)C (configuration not stated) | 10.5
38 | COCCN1C[C@H]2CCC[C@@H](CNc3ncccn3)[C@H]2C1 | -112
39 | COCC(O)CN(C)C(=O)NC1CCN(Cc2ccccn2)CC1 (configuration not stated) | -0.0353
40 | CC(C)(NC(=O)c1coc(COc2cccc(F)c2)n1)C(N)=O | -136
41 | CC(C)Cn1ncc(C(=O)NS(=O)(=O)C2CCCC2)c1C1CC1 | -9.97
42 | O=C(NC1CC1)c1cc(NC(=O)N2CCCC2)ccc1Cl | 3.31

Row | Structure (SMILES) | cytotoxicity at 10 µM [%]
43 | CNCc1cn(C2CCN(CCC(C)c3ccccc3)CC2)nn1 (configuration not stated) | 3.44
44 | COc1ccc2nc(C3CC3)cc(C(=O)NCCc3nnc[nH]3)c2c1 | 0.867
45 | Cn1cc(CNC2CCc3ncnn3C2)c(-c2ccncc2)n1 (configuration not stated) | -8.55
46 | O=C(CN1CCS(=O)(=O)CC1)NC1CCCOc2ccccc21 (configuration not stated) | 4.81
47 | CC1c2ncc(Cn3cncn3)n2CCN1C(=O)[C@H]1CCCO1 (some centres not stated) | -4.12
48 | Cc1cccc(Nc2nccnc2C2CCCN2CC(=O)N(C)C)n1 (configuration not stated) | -5.28
49 | O=C(NC1CC1)C(c1ccccc1)N1CCn2c(nnc2C2CC2)C1 (configuration not stated) | -6.22
50 | CN(C)CC(=O)N1Cc2cc(-c3cc[nH]n3)ccc2C1c1cnco1 (configuration not stated) | 21.4
51 | COC[C@@H]1CCC[C@]12CN(Cc1cccc(C)n1)CCO2 | 5.53
52 | CC(C)CN1C(=O)C2(CCN(Cc3ccoc3)C2)c2ccccc21 (configuration not stated) | 4.82
53 | CN(C)CCN1C(=O)CCCC12CCCN(C(=O)c1ccncc1)C2 (configuration not stated) | -1.31
54 | COc1cc(C(=O)N2CCCC(CNS(C)(=O)=O)C2)ccc1C (configuration not stated) | -21.6
55 | Cc1nc(-c2cc(C(=O)N3CCN(C)CC3)c3ccccn23)cn1C | 8.73
56 | Cc1ccc(NC2CCN(C(=O)c3ccc(F)cc3Cl)CC2)nn1 | -14.1
57 | Cc1c(C(=O)N2CCCC(C(=O)c3nccn3C)C2)c[nH]c(=O)c1C#N (configuration not stated) | 5.73
58 | CC(=O)Nc1ncc(S(=O)(=O)Nc2ccc3c(c2)OCCO3)s1 | 2.93
59 | CN(C)CCn1ccnc1C1CCN(C(=O)CCc2cccnc2)CC1 | -2.21
60 | CC(Cn1ccnc1)NS(=O)(=O)c1ccc(C#N)c(Cl)c1 (configuration not stated) | -9.97
61 | COc1ccc(CN(C)[C@@H]2CN(C(=O)c3ccccc3)C[C@H]2O)cc1 | -2.64
62 | Cc1nnc(NCc2cccc(OCC3CCCO3)c2)c(C#N)c1C (configuration not stated) | -33.8
63 | CCOCc1cnc2n1CCN(C(=O)Cc1ccccn1)C2C (configuration not stated) | 8.04

Row | Structure (SMILES) | cytotoxicity at 10 µM [%]
64 | Cc1nc2cc(OCc3nc(C(=O)NC(CO)CO)co3)ccc2s1 | 4.01
65 | O=c1[nH]cc(N2CCCCCC2)c(=O)[nH]1 | 3.46
66 | Cc1ccccc1C(NC(=O)Cn1cc(C2CC2)nn1)C1CC1 (configuration not stated) | -1.03
67 | CNS(=O)(=O)Cc1cccc(CNc2ccc(Cl)cn2)c1 | -5.71
68 | Cn1c(NCC(O)c2ccc(Cl)cc2)c(C#N)c(=O)n(C)c1=O (configuration not stated) | -3.27
69 | COc1ccsc1C(=O)NC1CCN(c2ccc(C#N)cc2)CC1 | -1.03
70 | CCCNC(=O)N1CCC(Oc2cc(C)ccc2F)(C(=O)O)CC1 | -23.8
71 | Cc1noc(C)c1CCC(=O)N1CCOCC1CC(=O)N1CCCC1 (configuration not stated) | 0.282
72 | COc1ncccc1CNC(=O)c1cccnc1O | -4.02
73 | O=C(O)C1(Oc2ccc3ccccc3c2)CCN(c2ncccn2)CC1 | 1.46
74 | CN1CCN(S(C)(=O)=O)c2cc(F)ccc21 | -1.15
75 | CS(=O)(=O)N1CC(c2nc[nH]n2)c2cc(C(=O)NC3CC3)ccc21 (configuration not stated) | -158
76 | Cc1cc(C(=O)N(C)Cc2cnn(C)c2)c(NC(=O)C(C)(C)C)s1 | 0.254
77 | CC1(C)COCCN1C(=O)Cc1cc(Cl)c2c(c1)OCCO2 | 1.54
78 | Cc1noc(C)c1C1CCCN1C(=O)CN1C(=O)OC(C)(C)C1=O (configuration not stated) | -2.57
79 | O[C@@]1(CNCCCNc2cccnc2)CCCN2CCCC[C@@H]21 | -3
80 | COCCN(CCOC)C(=O)NC1CCCCC1 | -0.655
81 | CCn1nc(C)c2ncnc(NCCn3cccn3)c21 | 7.73
82 | COCCCN1CCCC12CCN(Cc1cccnc1OC)CC2 | 11.8
